What was measured:
[1] = test system: TFEB; assay: TFEB activation / nuclear localization; type: cell-based
In short: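 FNIP1/2_DKO HeLa expressing WT or LIR FNIP1 were stimulated with two TRPML1-activating agents (2 μM and 1 μM). TFEB was immunostained with primary antibody overnight at 4°C, then Alexa secondary (1:1000) with DAPI for 1 h at RT. TFEB nuclear localization was scored by high-content imaging, ≥1500 cells per condition. Values are means ± SD; unpaired t test.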

[2] = test system: HEK293T cells; assay: LC3 lipidation / GFP-LC3B puncta, WT or ATG13_KO cells; type: cell-based, human; conditions: for LC3 lipidation / puncta (in words): HEK293T WT or ATG13_KO, MK6-83 25 μM, C8 2 μM, AZD8055 1 μM
In short: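 HEK293T cells in DMEM with 10% FBS and 1% penicillin/streptomycin at 37°C, 5% CO2, treated over a time course. Lysates denatured in Laemmli buffer at 100°C for 5 min. Immunoblot: primary antibodies in 5% BSA/TBS-0.2% Tween 20 overnight at 4°C; HRP secondaries at 1:20,000 for 1 h at room temperature. GFP-LC3B followed by time-lapse imaging.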

[3] = test system: FLCN-FNIP1 complex in HeLa cells; assay: FLCN-FNIP recruitment to membrane fractions, Western blot; type: cell-based; conditions: monensin 1uM, C8 2uM, 30 min; WT or TRPML1_KO HeLa
In short: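 HeLa cells (WT or TRPML1_KO) grown in DMEM with 10% FBS and 1% penicillin/streptomycin at 37°C, 5% CO2. 1.5 × 10^6 cells plated the day before treatment. Membrane fractions prepared with a commercial kit and denatured in Laemmli buffer at 100°C for 5 min. Immunoblot: primary antibodies in 5% BSA/TBS-0.2% Tween 20 at 4°C overnight; HRP secondaries at 1:20,000 for 1 h at room temperature.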

[4] = test system: primary bone marrow–derived macrophages (BMDMs); assay: LC3 puncta in primary BMDMs, ATG16L1 WT or K490A; type: cell-based, mouse; conditions: 1 hour
[5] = test system: FLCN-FNIP1 complex; assay: Co-immunoprecipitation of GABARAP with FLCN-FNIP1; type: binding, human; conditions: HEK293T cells, transfected 20 hours
[6] = test system: FNIP1/2_DKO HeLa cells; assay: GPNMB protein level; type: cell-based; conditions: prolonged treatment; WT or LIR FNIP1 in FNIP1/2_DKO HeLa
In short: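 GPNMB, a TFEB/TFE3 target, was read by Western blot in FNIP1/2_DKO HeLa re-expressing WT or LIR-variant FNIP1 after prolonged stimulation to activate TRPML1. Cells were grown at 37°C in 5% CO2. Lysates were denatured in Laemmli buffer (100°C, 5 min). Primary antibody (1:1000 unless noted) was in 5% BSA/TBS-0.2% Tween 20, overnight at 4°C. HRP secondary was 1:20,000, 1 h at RT.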

Compound: CO/C1=C\C(C)=C\[C@@H](C)[C@@H](O)[C@@H](C)C/C(C)=C/C=C/[C@H](OC)[C@@H]([C@@H](C)[C@@H](O)[C@H](C)[C@@]2(O)C[C@@H](O)[C@H](C)[C@@H](C(C)C)O2)OC1=O [BafA1, bafilomycin A1]
- TFEB activation, effect of BafA1 cotreatment (in words) ([1]; BafA1 100 nM, acute, HeLa): sufficient to block TFEB activation by TRPML1 agonists; however, it did not affect TFEB activation upon mTOR inhibition

Compound: Cc1ccc(S(=O)(=O)Nc2ccccc2N2CCCCC2)s1 [MK6-83]
- LC3 lipidation / puncta (in words) [2]: rapid conversion of LC3 from its cytoplasmic “I” form to the lipidated, punctate “II” form in both wild-type (WT) and autophagy-deficient cells (ATG13_KO)

Compound: CC[C@@]1([C@@H]2O[C@@H]([C@H]3O[C@@](O)(CO)[C@H](C)C[C@@H]3C)C[C@@H]2C)CC[C@H]([C@]2(C)CC[C@]3(C[C@H](O)[C@@H](C)[C@@H]([C@@H](C)[C@@H](OC)[C@H](C)C(=O)O)O3)O2)O1 [monensin]
- FLCN-FNIP membrane recruitment (in words) [3]: could induce FLCN-FNIP1 complex sequestration independently of TRPML1
- TFEB activation, FNIP1-LIR dependence (in words) ([1]; FNIP1-WT or FNIP1-LIR in FNIP1/2_DKO HeLa, monensin 1uM, 4 hr): regulated TFEB activation in an FNIP1-LIR domain–dependent manner

Compound: CC1=CC(C)(C)N(C(=O)CN2C(=O)c3ccccc3C2=O)c2ccccc21 [ML-SA1]
- LC3 lipidation / puncta (in words) [2]: rapid conversion of LC3 from its cytoplasmic “I” form to the lipidated, punctate “II” form in both wild-type (WT) and autophagy-deficient cells (ATG13_KO)
- LC3 puncta in BMDMs (in words) [4]: unable to induce LC3 puncta in ATG16L1^K490A-expressing cells

Compound: GABARAP: full-length human GABARAP (1 to 117), ATG8 family protein
- interaction with FLCN-FNIP1 complex (in words) [5]: interacts with GABARAP through LIR-dependent binding

Compound: COc1ccc(-c2ccc3c(N4CCOC[C@@H]4C)nc(N4CCOC[C@@H]4C)nc3n2)cc1CO [AZD8055]
- TFEB activation versus ATG16L1 allele status (in words) ([1]; ATG16L1_KO HeLa reexpressing ATG16L1 variants): activated TFEB irrespective of ATG16L1 allele status
- TFEB activation / nuclear accumulation (in words) ([1]; HeLa): robust TFEB activation
- LC3 lipidation, sensitivity to BafA1 or PIK-III (in words) ([2]; BafA1 100 nM, PIK-III 5 μM): sensitive to the VPS34 inhibitor PIK-III and potentiated with the vacuolater ATPase (V-ATPase) inhibitor bafilomycin A1 (BafA1)
- LC3 lipidation / puncta (in words) [2]: able to regulate LC3 lipidation in WT but not ATG13_KO cells
- GPNMB protein levels (in words) [6]: largely suppressed

— PMC10938568 (Science Advances, 2021)
